Measured values published in the RNAGym collection of RNA variant scans (doi:10.1126/science.aae0568).
This sample holds only a part of the variants without activity.

B1: tRNA (parent)
chain: GUUCCGUUGGCGUAAUGGUAACGCGUCUCCCUCCUAAGGAGAAGACUGCGGGUUCGAGUCCCGUACGGAACG

Variants of: B1
Test: yeast fitness relative to wild type (ratio to wild type); higher = fitter; tRNA-Arg(CCU), competitive growth, 37 C, YPD
Procedure, shortened: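 Variants of the tRNA-Arg(CCU) gene were chemically synthesised with a 3% per-site mutation rate across 69 sites and placed at the native genomic locus in Saccharomyces cerevisiae. Six parallel replicates of the pooled strains were competed in YPD at 37°C for 24 hours, and gene amplicons from the start and end populations were read by 100-nucleotide paired-end sequencing. Darwinian fitness relative to wild type was derived from changes in genotype frequencies. Genotypes required ≥ 100 starting reads, and estimates < 0.5 were set to 0.5.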

Variant | yeast fitness
G17A A42U A57U C61G | 0.591
G17A C31U U35C C62G | ≤ 0.5
G17A A40U A42C C49A C66A | ≤ 0.5
G17A C22A A45C C46U C61A | ≤ 0.5
G17A C24G C27G U59C A69U | ≤ 0.5
U16G A42U C62A A70C | ≤ 0.5
U16G A40C | 0.761
U16G U54C A69C | 0.718
G17A C34U | 0.573
G17A C34A | 0.595
U16G G48A G68A | 1.09
U16C G18U C24U A45C C46G | ≤ 0.5
U16G C34U C60A A70C | ≤ 0.5
U16G U54C C60A | ≤ 0.5
U16C G17A C27U C34G G38C A43G C62A | ≤ 0.5
U16G C55U G67C | ≤ 0.5
U16G C49G | 0.636
U16G C49U | 0.916
U16G C24U G44A C46G | ≤ 0.5
U16C C49U | 0.867
U16C C49G | 0.909
U16C G17C C31U A37U | ≤ 0.5
G17A A42G A70C | ≤ 0.5
U16C G51C C55G C62A | ≤ 0.5

Variant | yeast fitness
U16G U28C G51A C55G | ≤ 0.5
G17A A45C | 0.735
G17A A45U | 0.763
U16G U54C | 0.704
U16G C30A A65G | 0.564
U16G A20C A21G C30U | 0.579
U16G A43U G50C G67A | ≤ 0.5
G17A A40G | 0.722
G17A A42C | 0.645
U16G G23A A40C C66U | ≤ 0.5
G17A A36C A37U A43C C46U C49G G50A | 0.59
U16G U26C C49G | ≤ 0.5
G17A C46U G51C | 0.647
U16G C29G C33U G39A C49U | ≤ 0.5
U16G C22G A43C | 0.587
G17A A42U A57U | ≤ 0.5
G17A C24G C27G G67A | 0.583
U16G G44A G56A | 0.663
U16G A57G C62G | ≤ 0.5
U16C U26C A36C U64A A70C | ≤ 0.5
U16C U35C G44C | ≤ 0.5
U16G C34U | 0.63
U16G G63C | 0.694
G17A C31G G44C A69U | 0.528

Variant | yeast fitness
U16C U59A G67C | 0.675
G17A A42U C55U C62A | ≤ 0.5
U16C U19C A21C G23C C49G G52A | ≤ 0.5
U16G G68U | 0.853
G17A A65C | 0.733
G17A A65G | 0.884
U16G C27G C49A C60A | ≤ 0.5
U16G C29G C62U | ≤ 0.5
U16G C29G C62G | ≤ 0.5
U16C G48A | 0.996
U16G C34U A57G A69C | ≤ 0.5
U16C C55U A57C G58A | 0.593
G17A A21C U53A | ≤ 0.5
U16G A42C U47C | 0.676
G17A C22U A45G C46U | 0.538
G17A A20G U28A U35A | 0.561
U16C G17C | 0.665
U16C G17A | 0.797
G17A C22A A45C G63C C66U | ≤ 0.5
U16C C49U A69U | 0.555
U16G U19C U28C | 0.986
G17A C30U A36C A43C | ≤ 0.5
U16G C24U C29G U35C G50A C62A | ≤ 0.5
U16C C49A G63A | ≤ 0.5

Variant | yeast fitness
U16G G39A A45C G67A | ≤ 0.5
G17A C29U C33U C60G A65G | ≤ 0.5
U16C C55A G67A A70G | ≤ 0.5
U16C U35A | 0.74
G17A A37G A43C | ≤ 0.5
U16G A37U U47A G52U | ≤ 0.5
U16G A43C | 0.919
G17A A20U C24U A65U | ≤ 0.5
G17A C30A C60G C62A | ≤ 0.5
G17A C31A U32A A57G | 0.545
U16G C31G G63C A65U | ≤ 0.5
U16G A70C | 0.911
U16G A70G | 1.03
U16G U26G A36G G67U G68C | ≤ 0.5
U16G A45U G50A C66U | ≤ 0.5
G17A C24G C27G | 0.57
U16G U47A G52A | ≤ 0.5
U16G C24G A37U | ≤ 0.5
G17A C24A C46A | 0.727
U16C C61G | 0.63
U16G A45G C66U | 0.771
U16G U26G A36G | 0.58
G17A C27U | 0.711
G17A C27G | 0.535

Variant | yeast fitness
G17A A36U C49U C62U | ≤ 0.5
U16G G18A A21U A40C G58C A65C C66G | ≤ 0.5
G17A C22G C29U | ≤ 0.5
G17A A45U G52A C61U | ≤ 0.5
U16G C31U A42U G56C | ≤ 0.5
U16G C31G C66U | 0.586
U16C G44A U54C G56C | 0.558
U16G U59C C60G | ≤ 0.5
U16G A20C C60U | ≤ 0.5
G17A C33G | ≤ 0.5
U16C C49U A70U | 0.745
U16C C49U A70G | 0.581
U16G A21C C34A | ≤ 0.5
G17A C22U C29A A36G A45U | ≤ 0.5
G17A A20G C27G A36C U53A | 0.639
U16G C49U C60A C61A | ≤ 0.5
U16C U47C G51U | ≤ 0.5
U16G C49U G52A G63A | 0.632
U16G U28A A42G | 0.665
U16G U28A G52C U54A C66U | ≤ 0.5
G17A C27G G67A | 0.573
G17A C29U U35G A37C G38C C49G | 0.545
U16G C24U C29G U35C G50A C66U | ≤ 0.5
U16G C34U C46G U59A | ≤ 0.5

Variant | yeast fitness
U16G C22G C46G | 0.657
G17A A36C | 0.558
U16C G67A | 0.891
G17A C22U A43U | 0.639
G17A A37C A65C | ≤ 0.5
U16G G23C G48A C61A | 0.577
G17A C29U C33U C60G | 0.594
G17A C22A C60U C61U | ≤ 0.5
U16C G41C C46A | 0.721
U16G C31U G51C A65C | ≤ 0.5
U16G C24G C27A | ≤ 0.5
G17A A57C G63A G67A | ≤ 0.5
U16C G18A C24G A57C | ≤ 0.5
U16G U35A G51C C61U | ≤ 0.5
G17A C34G A65U | ≤ 0.5
U16C G68C A69U | ≤ 0.5
G17A C22U U32A C34U A37G A40U A69U | ≤ 0.5
G17A C24A C30U G41A A45C G58C | ≤ 0.5
G17A A36G G44A U47C A70U | ≤ 0.5
G17A C34U A57U U64C | ≤ 0.5
U16G C24U | 0.822
G17A A21G | 0.765
U16G A45G G67C | 0.63
U16C U26G C61U | ≤ 0.5

Variant | yeast fitness
U16C U54C | 0.723
U16G U53A U59A C66A | ≤ 0.5
U16C U19A U26A | 0.648
U16G A36G A45G | 0.745
U16G C46A C66A | ≤ 0.5
U16G U19G C33U A40C G41A A43C C61G | ≤ 0.5
G17A A42C A65G | ≤ 0.5
U16C G18A C34G G39A C62A | ≤ 0.5
U16G A37C C66A | ≤ 0.5
U16G U47A | 0.781
U16C C60U | 0.79
G17A A20C G25A G68C | ≤ 0.5
U16G A65C | 0.932
U16G A65G | 0.904
U16G C27G U54C | 0.633
G17A C29G A43G G68C | ≤ 0.5
G17A C34U A42U G51C C66U | ≤ 0.5
G17A A37C U54A C55A C66G | ≤ 0.5
G17A C27U U35C C61G | ≤ 0.5
G17A C27G C29G A43G | 0.561
G17A C30U C49U C66U A69C | ≤ 0.5
U16G C27A C31G A42G C61A | 0.543
G17A C27G A36C U54A | 0.555
